Consider 22 molecules from ChEMBL document CHEMBL1126556, “Novel antiasthmatic agents with dual activities of thromboxane A2 synthetase inhibition and bronchodilation. 1. 2-[2-(1-Imidazolyl)alkyl]-1(2H)-phthalazinones” (J Med Chem, 1993).

Structures are written as SMILES.

Assay [1] relates to Thromboxane-A synthase (Oryctolagus cuniculus). As to the kind of experiment: Tested for inhibition of thromboxane A2 (TXA2) production in rabbit by in vitro assay at 1 uM.
Assay [2] is filed under the species Cavia porcellus. As to the kind of experiment: Tested in vitro for bronchodilatory activity by spontaneous tone inhibition in guinea pig tracheal strips. It is filed as functional. As to conditions: Trachea.
For assay [3], the system named is Cavia porcellus. As to the kind of experiment: In vivo inhibitory effect on airway constriction induced by histamine 2-5 micro g/kg iv at 1 min after 10 mg/kg intravenous dose in anesthetized guinea pigs. The class given is functional. In outline:
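Male Dunkin-Hartley guinea pigs, anesthetized with pentobarbital 35 mg/kg ip, cannulated at jugular vein and trachea, ventilated at 10 mL/kg and 60 strokes/min. Insufflation pressure recorded continuously by transducer. Histamine given iv every 10 min until the constriction was reproducible. Compound 10 mg/kg iv given 1 min before the next challenge. Result is mean % inhibition against control response, from ≥3 experiments.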

Assay [4] addresses T1, Thromboxane-A synthase (Rattus norvegicus) (UniProt P49430).
T1 sequence (whole entry): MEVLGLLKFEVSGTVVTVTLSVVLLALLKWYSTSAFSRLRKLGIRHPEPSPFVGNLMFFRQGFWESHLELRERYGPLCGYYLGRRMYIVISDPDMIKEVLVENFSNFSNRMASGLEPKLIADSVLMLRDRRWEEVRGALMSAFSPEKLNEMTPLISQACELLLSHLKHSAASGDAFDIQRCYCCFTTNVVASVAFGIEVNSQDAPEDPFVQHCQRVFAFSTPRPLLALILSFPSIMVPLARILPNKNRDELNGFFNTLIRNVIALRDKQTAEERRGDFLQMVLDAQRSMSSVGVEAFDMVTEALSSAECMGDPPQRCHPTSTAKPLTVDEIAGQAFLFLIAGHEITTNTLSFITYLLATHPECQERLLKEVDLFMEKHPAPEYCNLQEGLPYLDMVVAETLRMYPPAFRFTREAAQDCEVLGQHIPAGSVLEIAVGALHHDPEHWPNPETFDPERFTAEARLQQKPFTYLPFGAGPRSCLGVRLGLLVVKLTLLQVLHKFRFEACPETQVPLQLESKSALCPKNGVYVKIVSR
As to the kind of experiment: Tested for inhibition of thromboxane A2 (TXA2) production in rat serum by ex vivo assay after peroral dose of 30 mg/kg. The class given is functional, organism-based. Details: dose 30 mg/kg. Put shortly:
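Male SD rats (240–260 g), fasted 20 h, dosed orally in 0.5% carboxymethylcellulose or given vehicle. After 1 h under ether, 2 mL cardiac blood was drawn and clotted 90 min at 37 °C. Serum was EtOH-deproteinized and stored at -20 °C. TXB₂ measured by radioimmunoassay. % inhibition calculated against each vehicle control group.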

As to `COc1ccc(-c2nn(CCn3ccnc3)c(=O)c3ccccc23)cc1F`, the inhibition in assay [1] is 63%; in assay [4] it was 60%. The molecule also had a 50% inhibitory concentration (IC50) in the assay filed under Cavia porcellus [2] of 3.89 µM. The same molecule gave an inhibition in vivo at 10 mg/kg in the assay on Cavia porcellus [3] of 54%.
For the molecule `O=C(O)c1cccc(-c2nn(CCn3ccnc3)c(=O)c3ccccc23)c1`, in assay [1], the inhibition is 10%. The IC50 in the assay filed under Cavia porcellus [2] was > 100 µM. The inhibition in vivo at 10 mg/kg in the assay with Cavia porcellus [3] stood at 33%.
On to `O=c1c2ccccc2c(Cc2ccccc2)nn1CCn1ccnc1`, for which the figures for the inhibition in assay [1] and in assay [4] were 45% and -5%, respectively. This molecule also gave an IC50 in the assay filed under Cavia porcellus [2] of 10.7 µM. The inhibition in vivo at 10 mg/kg in the assay with Cavia porcellus [3] is 98%.
Regarding `O=c1c2ccccc2c(-c2cccc(C(F)(F)F)c2)nn1CCn1ccnc1`, the inhibition in assay [1] came out at 49%; in assay [4] it was 37%. The same molecule showed an IC50 in the assay filed under Cavia porcellus [2] of 1 µM. Besides, at 10 mg/kg the inhibition in vivo in the assay on Cavia porcellus [3] was 42%.
For `Cc1ccc(-c2nn(CCn3ccnc3)c(=O)c3ccccc23)cc1`, the inhibition in assay [1] was 76%; in assay [4], 0%. The IC50 in the assay listed under Cavia porcellus [2] was 5.13 µM. The inhibition in vivo at 10 mg/kg in the assay with Cavia porcellus [3] was 94%.
In the case of `O=c1c2ccccc2c(Cc2cccs2)nn1CCn1ccnc1`, the figures for the inhibition in assay [1] and in assay [4] were 29% and 35%, respectively. In the assay filed under Cavia porcellus [2], this molecule showed an IC50 of 7.59 µM. In the assay with Cavia porcellus [3], the inhibition in vivo at 10 mg/kg was determined as 100%.
As for `O=c1c2ccccc2c(-c2ccccc2)nn1CCCCn1ccnc1`, in assay [1], the inhibition came out at 65%. The same molecule had an IC50 in the assay filed under Cavia porcellus [2] of 17.4 µM.
In the same order, the values of `O=c1c2ccccc2c(-c2ccccc2)nn1CCCn1ccnc1` are 57% and 11 µM.
With `COc1ccc(-c2nn(CCn3ccnc3)c(=O)c3ccccc23)cc1OC`, the inhibition in assay [1] was found to be 27%; in assay [4], 32%. In addition, half-maximal inhibition in the assay filed under Cavia porcellus [2] (IC50) was put at 6.46 µM. This molecule also came in with an inhibition in vivo at 10 mg/kg with Cavia porcellus [3] of 90%.
On to `CCOC(=O)c1ccc(-c2nn(CCn3ccnc3)c(=O)c3ccccc23)s1`, for which the inhibition in assay [1] turned out to be 62%. Further, half-maximal inhibition in the assay listed under Cavia porcellus [2] (IC50) was put at 13.2 µM. The molecule further returned an inhibition in vivo at 10 mg/kg in the assay on Cavia porcellus [3] of 92%.
In the case of `CCOC(=O)c1ccc(-c2nn(CCn3ccnc3)c(=O)c3ccccc23)cc1`, the inhibition in assay [1] turned out to be 60%. In the assay filed under Cavia porcellus [2], this molecule showed an IC50 of 10 µM. In the assay with Cavia porcellus [3], this molecule showed an inhibition in vivo at 10 mg/kg of 92%.
As for `CCOC(=O)c1ccccc1-c1nn(CCn2ccnc2)c(=O)c2ccccc12`, the inhibition in assay [1] is 64%. For the same molecule, inhibition in the assay filed under Cavia porcellus [2] was half-maximal at 60.3 µM (IC50). In addition, 10 mg/kg produced 60% inhibition in vivo in the assay with Cavia porcellus [3].
`O=c1c2ccccc2c(Cc2ccc(Cl)cc2)nn1CCn1ccnc1`: the inhibition came to 49% in assay [1] and 40% in assay [4]. This molecule also gave an IC50 in the assay filed under Cavia porcellus [2] of 5.62 µM. The inhibition in vivo at 10 mg/kg in the assay on Cavia porcellus [3] turned out to be 100%.
`O=C(O)c1ccccc1-c1nn(CCn2ccnc2)c(=O)c2ccccc12`: the inhibition in assay [1] stood at 14%. The molecule further gave a half-inhibitory concentration (IC50) in the assay filed under Cavia porcellus [2] of 49 µM. The molecule further gave an inhibition in vivo at 10 mg/kg in the assay with Cavia porcellus [3] of 94%.
Consider `O=c1c2ccccc2c(-c2ccccc2)nn1CCCCCCn1ccnc1`, for which the inhibition in assay [1] is 79%. Half-maximal inhibition in the assay filed under Cavia porcellus [2] (IC50) required 9.77 µM.
For `O=C(O)c1ccc(-c2nn(CCn3ccnc3)c(=O)c3ccccc23)cc1`, the inhibition in assay [1] was found to be 24%. Besides, in the assay filed under Cavia porcellus [2], the IC50 is 64.6 µM. In addition, in the assay on Cavia porcellus [3], testing at 10 mg/kg gave an inhibition in vivo of 21%.
The molecule `Cn1c(=O)c2[nH]cnc2n(C)c1=O` [AMINOPHYLLINE] gave a half-maximal inhibitory concentration (IC50) in the assay filed under Cavia porcellus [2] of 46.8 µM. Also, in the assay on Cavia porcellus [3], the inhibition in vivo at 10 mg/kg stood at 86%. Besides, in assay [4], the inhibition is 0%.
Take `O=c1c2ccccc2c(-c2ccccc2)nn1CCCCCCCCn1ccnc1`: the inhibition in assay [1] worked out at 63%. In the assay filed under Cavia porcellus [2], this molecule gave an IC50 of 8.13 µM.
`O=C(O)/C=C/c1ccc(Cn2ccnc2)cc1` [OZAGREL]: the IC50 in the assay listed under Cavia porcellus [2] was > 1000 µM. The inhibition in vivo at 10 mg/kg with Cavia porcellus [3] was 0%.
Take `O=C(O)c1ccc(-c2nn(CCn3ccnc3)c(=O)c3ccccc23)s1`: in the assay filed under Cavia porcellus [2], inhibition was half-maximal at 34.7 µM (IC50). The inhibition in vivo at 10 mg/kg with Cavia porcellus [3] was found to be 5%.
In the case of `O=c1c2ccccc2c(-c2ccc(C(F)(F)F)cc2)nn1CCn1ccnc1`, the inhibition in assay [1] is 40%. This molecule also had an IC50 in the assay filed under Cavia porcellus [2] of 11.2 µM.
On to `O=c1c2ccccc2c(-c2ccccc2)nn1CCCCCn1ccnc1`, for which the inhibition in assay [1] amounted to 69%. In the assay listed under Cavia porcellus [2], this molecule gave a half-inhibitory concentration (IC50) of 23.4 µM.
